Data: ChEMBL document CHEMBL1122360, “Inhibitors of gastric acid secretion: antisecretory 2-pyridylurea derivatives” (1983)

Legend:
Canis familiaris [1] = test: Inhibition of gastric acid secretion at 40 mg/kg oral administration to dogs; assay type: functional; settings: Canis lupus familiaris, Stomach
Procedure, shortened: (§1)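 Unanesthetized female beagle dogs with chronic gastric fistula; compound in 50 mL aqueous 1% methylcellulose delivered into stomach via fistula cannula 60 min before gastrin tetrapeptide (64 μg/kg sc, maximal secretory dose). Gastric output drained by gravity over three 30-min periods; acid concentration by titration to pH 7 with 0.01 N NaOH; percent decrease in acid concentration versus placebo trial in same animal; dose as base weight.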

Canis familiaris [2] = test: Inhibition of gastric acid secretion at 20 mg/kg oral administration to dogs; assay type: functional; settings: Canis lupus familiaris, Stomach; procedure, shortened: as §1
Canis familiaris [3] = test: Acid output of histamine stimulated inhibition of gastric secretion when administered perorally in dogs; assay type: functional; settings: Canis lupus familiaris, Stomach, po
Procedure, shortened: (§2)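 Unanesthetized female beagle dogs with chronic gastric fistula; compound in 50 mL 1% aqueous methylcellulose given into stomach via fistula cannula 60 min before stimulant (gastrin tetrapeptide 64 μg/kg sc, or histamine dihydrochloride 64 μg base/kg sc). Output drained by gravity, three 30-min periods; volume measured, acid concentration titrated to pH 7 with 0.01 N NaOH, output = volume × concentration. Percent change vs placebo trial in same dog.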

Canis familiaris [4] = test: Acid concentration of histamine stimulated inhibition of gastric secretion when administered perorally in dogs; assay type: functional; settings: Canis lupus familiaris, Stomach, po; procedure, shortened: as §2
Canis familiaris [5] = test: Volume of histamine stimulated inhibition of gastric secretion when administered perorally in dogs; assay type: functional; settings: Canis lupus familiaris, Stomach, po; procedure, shortened: as §2
Canis familiaris [6] = test: Inhibition of gastric acid secretion at 10 mg/kg oral administration to dogs; assay type: functional; settings: Canis lupus familiaris, Stomach; procedure, shortened: as §1
Canis familiaris [7] = test: Volume of gastrin tetrapeptide stimulated inhibition of gastric secretion when administered perorally in dogs; assay type: functional; settings: Canis lupus familiaris, Stomach, po; procedure, shortened: as §2
Canis familiaris [8] = test: Acid output of gastrin tetrapeptide stimulated inhibition of gastric secretion when administered perorally in dogs; assay type: functional; settings: Canis lupus familiaris, Stomach, po; procedure, shortened: as §2
Canis familiaris [9] = test: Acid concentration of gastrin tetrapeptide stimulated inhibition of gastric secretion when administered perorally in dogs; assay type: functional; settings: Canis lupus familiaris, Stomach, po; procedure, shortened: as §2
Canis familiaris [10] = test: Inhibition of gastric acid secretion at 40 mg/kg oral administration to dogs; Compound is CNS (central nervous system) effective; assay type: functional, organism-based; set-up: dose 40 mg/kg; settings: Canis lupus familiaris, Stomach; procedure, shortened: as §1

Compound	inhibition in vivo at 40 mg/kg (Canis familiaris [1])	inhibition in vivo at 20 mg/kg (Canis familiaris [2])	inhibition in vivo at 10 mg/kg (Canis familiaris [6])	also measured
CC(C)N(CCN(C(=O)N(C)C)c1ccccn1)C(C)C	82%	17%		
Cc1cc(C)nc(N(CCN(C(C)C)C(C)C)C(=O)N(C)C)c1.Cl		100%	70%	ED50 (Canis familiaris [3]): 5.1 mg/kg; ED50 (Canis familiaris [4]): 9.6 mg/kg; ED50 (Canis familiaris [5]): 12.6 mg/kg; ED50 (Canis familiaris [7]): 3.8 mg/kg; ED50 (Canis familiaris [8]): 3.3 mg/kg; ED50 (Canis familiaris [9]): 6.8 mg/kg
Cc1ccc(N(CCN(C(C)C)C(C)C)C(=O)N(C)C)nc1	33%	19%		
CCCN(CCC)CCN(C(=O)N(C)C)c1cc(C)cc(C)n1	93%	22%		
Cc1cc(C)nc(N(CCN(C(C)C)C(C)C)C(N)=O)c1		18%		inhibition (Canis familiaris [10]): CNS effect
CNCCN(C(=O)N(C)C)c1cc(C)cc(C)n1	20%			
CC(C)N(CCN(C(=O)N(C)C)c1ccc(Cl)cn1)C(C)C		63%	44%	
Cc1cccc(N(CCN(C(C)C)C(C)C)C(=O)N(C)C)n1		87%	54%	
Cc1cc(C)nc(N(CCCCN(C(C)C)C(C)C)C(=O)N(C)C)c1	3%	5%		
Cc1cc(Cl)nc(N(CCN(C(C)C)C(C)C)C(=O)N(C)C)c1		71%	52%	
Cc1ccnc(N(CCN(C(C)C)C(C)C)C(=O)N(C)C)c1		95%	79%	
COc1ccnc(N(CCN(C(C)C)C(C)C)C(=O)N(C)C)c1		84%	64%	
Cc1cc(C)nc(N(CCN(C)C)C(=O)N(C)C)c1	58%	58%	14%	
Cc1cc(C)nc(N(CCCN(C(C)C)C(C)C)C(=O)N(C)C)c1	35%	0%		
CN/C(=N\CCSCc1nc[nH]c1C)NC#N [CIMETIDINE]				ED50 (Canis familiaris [3]): 2.6 mg/kg; ED50 (Canis familiaris [4]): 5 mg/kg; ED50 (Canis familiaris [5]): 3.5 mg/kg; ED50 (Canis familiaris [7]): 3.9 mg/kg; ED50 (Canis familiaris [8]): 3.6 mg/kg; ED50 (Canis familiaris [9]): 6.4 mg/kg
Cc1cc(C)nc(N(CCNC(C)C)C(=O)N(C)C)c1	42%	33%		
CNC(=O)N(CCN(C(C)C)C(C)C)c1cc(C)cc(C)n1		44%		inhibition (Canis familiaris [10]): CNS effect
Cc1cc(N(CCN(C(C)C)C(C)C)C(=O)N(C)C)nc(C)c1Cl		95%	62%	
CC(C)N(CCN(C(=O)N(C)C)c1cccc(Cl)n1)C(C)C		78%		
